Measured values taken from ChEMBL document CHEMBL4680103, “In Vitro and in Vivo Anti-Trypanosoma cruzi Activity of New Arylamine Mannich Base-Type Derivatives” (J Med Chem, 2016).
pIC50: −log10 of the molar value.

Legend:
Trypanosoma cruzi [1] = experiment: Antitrypanosomal activity against Trypanosoma cruzi Arequipa epimastigote forms incubated for 72 hrs by hemocytometry; format: functional, organism-based
Summary of the method: (§1)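 Epimastigotes grown in MTL medium with 10% inactivated FBS at 28 °C. Compounds were dissolved in DMSO (0.01% v/v) and added at 0.1–100 µM for 72 h. Parasites were counted in a Neubauer chamber. IC50 (50% growth inhibition) was derived by linear regression of Kc values. Values are averages of four determinations.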

Trypanosoma cruzi [2] = experiment: Antitrypanosomal activity against Trypanosoma cruzi Arequipa amastigote forms infected in African green monkey Vero cells incubated for 72 hrs by Giemsa staining based micrscopy; format: functional, organism-based
Summary of the method: (§2)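 Vero cells (RPMI, 10% inactivated FBS, 37 °C, 5% CO2) were seeded at 1×10^4/well on coverslips and cultured 2 days. They were infected 24 h with metacyclic forms at 10:1. After washing off free parasites, drugs were added at 0.1–100 µM for 72 h. Slides were methanol-fixed and Giemsa-stained; amastigotes were counted in 200 host cells versus untreated. IC50 was calculated.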

Trypanosoma cruzi [3] = experiment: Antitrypanosomal activity against Trypanosoma cruzi Arequipa trypomastigote froms infected in mouse blood incubated for 24 hrs by Neubauer chamber based assay; format: functional, organism-based
Summary of the method: (§3)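 Mouse blood taken at peak parasitemia (day 7) was diluted with uninfected blood to 4×10^6 trypomastigotes/mL, then 1:2 in RPMI 1640. Drugs from DMSO stocks were added at 1, 10, 25, 50 and 100 µM and incubated 24 h at 4–8 °C. Parasites were counted in a Neubauer chamber in triplicate. IC50 was calculated versus control.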

Trypanosoma cruzi [4] = experiment: Antitrypanosomal activity against Trypanosoma cruzi Tulahuen epimastigote forms incubated for 72 hrs by hemocytometry; format: functional, organism-based; summary of the method: as §1
Trypanosoma cruzi [5] = experiment: Antitrypanosomal activity against Trypanosoma cruzi Tulahuen amastigote forms infected in African green monkey Vero cells incubated for 72 hrs by Giemsa staining based micrscopy; format: functional, organism-based; summary of the method: as §2
Trypanosoma cruzi [6] = experiment: Antitrypanosomal activity against Trypanosoma cruzi Tulahuen trypomastigote froms infected in mouse blood incubated for 24 hrs by Neubauer chamber based assay; format: functional, organism-based; summary of the method: as §3
Trypanosoma cruzi [7] = experiment: Antitrypanosomal activity against Trypanosoma cruzi SN3 epimastigote forms incubated for 72 hrs by hemocytometry; format: functional, organism-based; conditions: SN3, 72 h; summary of the method: as §1
Trypanosoma cruzi [8] = experiment: Antitrypanosomal activity against Trypanosoma cruzi SN3 amastigote forms infected in African green monkey Vero cells incubated for 72 hrs by Giemsa staining based micrscopy; format: functional, organism-based; summary of the method: as §2
Trypanosoma cruzi [9] = experiment: Antitrypanosomal activity against Trypanosoma cruzi SN3 trypomastigote froms infected in mouse blood incubated for 24 hrs by Neubauer chamber based assay; format: functional, organism-based; summary of the method: as §3
Vero = experiment: Cytotoxicity in African green monkey Vero cells incubated for 72 hrs; format: cell-based; conditions: Chlorocebus sabaeus

| SMILES | pIC50 (Trypanosoma cruzi [1]) | pIC50 (Trypanosoma cruzi [2]) | pIC50 (Trypanosoma cruzi [3]) | pIC50 (Trypanosoma cruzi [4]) | pIC50 (Trypanosoma cruzi [5]) | pIC50 (Trypanosoma cruzi [6]) | pIC50 (Trypanosoma cruzi [7]) | pIC50 (Trypanosoma cruzi [8]) | pIC50 (Trypanosoma cruzi [9]) | pIC50 (Vero) |
| --- | --- | --- | --- | --- | --- | --- | --- | --- | --- | --- |
| O=C(CCN1CCN(c2ccc(Cl)cc2)CC1)c1ccsc1 | 4.85 | 5.00 | 4.33 | 4.55 | 5.11 | 4.65 | 4.62 | 4.79 | 4.66 | 4.18 |
| O=C(CCN1CCN(c2ccc(Cl)cc2)CC1)c1csc2ccc(F)cc12 | 4.55 | 4.88 | 5.02 | 5.02 | 4.83 | 4.66 | 4.52 | 4.75 | 4.71 | 3.61 |
| O=C(CCN1CCN(c2ccc([N+](=O)[O-])cc2)CC1)c1ccc2ccccc2c1 | 5.47 | 5.27 | 5.41 | 5.16 | 5.07 | 5.16 | 4.56 | 4.69 | 4.58 | 4.13 |
| O=C(CCN1CCN(c2ccc(Cl)cc2)CC1)c1csc2ccccc12 | 4.51 | 4.60 | 4.50 | 4.37 | 5.00 | 4.89 | 4.63 | 4.58 | 4.36 | 3.80 |
| O=C(CCN1CCN(c2ccc(C(F)(F)F)cc2)CC1)c1ccc2ccccc2c1 | 5.91 | 5.59 | 5.08 | 5.38 | 4.69 | 5.18 | 4.82 | 5.08 | 4.44 | 4.52 |
| O=C(CCN1CCN(Cc2cccc(F)c2)CC1)c1csc2ccccc12 | 4.06 | 4.65 | 4.40 | 4.54 | 4.70 | 4.56 | 4.27 | 4.49 | 4.06 | 4.15 |
| O=C(CCN1CCN(Cc2ccccc2)CC1)c1csc2ccccc12 | 4.53 | 4.50 | 4.36 | 4.52 | 4.66 | 4.49 | 4.37 | 4.73 | 4.68 | 3.89 |
| O=C(CCN1CCN(c2ccc(C(F)(F)F)cc2)CC1)c1ccc2c(c1)OCO2 | 4.30 | 4.55 | 4.66 | 4.66 | 4.75 | 4.63 | 4.75 | 4.89 | 4.85 | 4.31 |
| O=C(CCN1CCN(c2ccc([N+](=O)[O-])cc2)CC1)c1ccc2c(c1)OCO2 | 5.85 | 5.92 | 6.24 | 4.81 | 4.94 | 7.10 | 4.73 | 4.94 | 4.29 | 3.56 |
| O=C(CCN1CCN(c2ccc(F)cc2)CC1)c1ccc2c(c1)OCO2 | 4.01 | 4.65 | 4.46 | 3.70 | 4.65 | 4.25 | 4.75 | 4.83 | 4.20 | 3.49 |
| O=C(CCN1CCN(c2ccc(C(F)(F)F)cc2)CC1)c1csc2ccccc12 | 4.66 | 4.71 | 4.49 | 4.32 | 5.09 | 5.18 | 4.39 | 4.67 | 4.36 | 3.63 |
| COc1cc(Cl)ccc1N1CCN(CCC(=O)c2cc(C)sc2C)CC1 | 5.60 | 6.10 | 6.15 | 5.33 | 5.70 | 5.64 | 4.67 | 4.62 | 4.43 | 3.86 |
| O=C(CCN1CCN(c2ccc(Cl)cc2)CC1)c1ccc2c(c1)OCO2 | 5.60 | 5.77 | 4.33 | 4.16 | 4.95 | 4.53 | 4.90 | 5.21 | 4.77 | 6.52 |
